From PubChem BioAssay
Insulin prom inh: TRM-6 insulin promoter activity inhibition; TRM-6 cells (human fetal islet line), insulin promoter-eGFP reporter, imaging; reporter expression induced with tamoxifen; inhibition, % at 2 µM; 0.9% of 130,000 active; AID 1273;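 active = inhibition above the mean plus 3 SD, with well images judged a real hit on visual review, cut at about 60% in these data, passing the limit was not always enough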
MDM2 E3 inh: blocks human Mdm2 ubiquitin ligase activity. Q00987. cell-based MDM2 ubiquitination luciferase reporter, 2 h; 0 = plate control, 100 = twice control, blank-subtracted. signal enhancement, % at 5 µM. 0.11% of 210,000 active;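 active = signal enhancement of 30% or more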;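 also: luminescence tracks abundance of the self-degrading MDM2-luciferase fusion protein; higher signal means inhibition of MDM2 E3 ligase activity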
Target sequence (Q00987 whole entry, looked up, the tested form may be a part): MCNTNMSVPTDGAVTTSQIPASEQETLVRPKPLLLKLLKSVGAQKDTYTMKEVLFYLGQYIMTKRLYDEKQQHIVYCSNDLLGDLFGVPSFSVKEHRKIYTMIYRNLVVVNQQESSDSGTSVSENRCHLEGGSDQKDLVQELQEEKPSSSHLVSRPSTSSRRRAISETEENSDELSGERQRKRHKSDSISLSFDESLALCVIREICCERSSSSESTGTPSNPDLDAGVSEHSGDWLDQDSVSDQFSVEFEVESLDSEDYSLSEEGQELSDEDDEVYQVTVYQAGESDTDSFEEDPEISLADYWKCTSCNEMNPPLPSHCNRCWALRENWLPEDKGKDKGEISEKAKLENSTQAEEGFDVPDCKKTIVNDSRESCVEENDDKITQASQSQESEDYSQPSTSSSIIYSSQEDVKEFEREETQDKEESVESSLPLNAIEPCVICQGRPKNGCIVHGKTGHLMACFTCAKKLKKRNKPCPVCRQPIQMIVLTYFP
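Assay system: mammalian cells stably expressing self-ubiquitinating, self-degrading MDM2 E3–luciferase fusion. Quantity: 2000 cells in each well. Medium: DMEM culture medium. Compound dosing: single-point 5 µM. Timing: cell settling 4 h, compound treatment 2 h, both 37 °C. Technique: luciferase luminescence. Read-out basis: percent signal gain over controls, blank-subtracted. Benchmarks: plate controls and plate blanks.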
RAM network inh: blocks the yeast RAM network; S. cerevisiae dse1pr::URA3 reporter, 5-FOA growth OD615, 2 d; analog-sensitive cbk1-as2 kinase mutant strain; inhibition, % at 50 µM; 1.8% of 190,000 active;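 active = inhibition above a set limit, 3 SD over mean compound inhibition, cut at about 8.4% in these data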;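 also: inhibition rescues growth on 5-FOA so higher OD means more RAM inhibition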
Yeast growth inh: yeast BB579 growth reduction in restrictive medium; AID 804; 0.51% of 140,000 active; S. cerevisiae BB579 growth, OD615, 48 h; inhibition, % at 10 µM;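 active = inhibition above a set limit, 3 SD over the mean compound inhibition, cut at about 44% in these data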
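Test system: Saccharomyces cerevisiae DeaD strain BB579, replicative lifespan model yeast | Buffer or medium: Restrictive CSMM-D medium | Doses: One dose, 10 µM compound with 0.25% DMSO | Incubation: 48 h exposure, 30 °C | Detection: Culture absorbance at 615 nm | Control set: Amphotericin B at 10 µg/mL as positive control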
Measles CPE: protection of cells from measles virus; Measles virus-infected cells, CPE protection, absorbance; protection (pct of control), % at 4 µM; 1.5% of 140,000 active; AID 841; in the data active = protection mostly above about 24%, no sharp cut-off; inactive = mostly below about 26%
Yeast life ext: yeast lifespan extension; S. cerevisiae growth with nicotinamide, OD615; deaD strain in restrictive glucose medium; inhibition of the nicotinamide effect, % at 10 µM; 0.68% of 130,000 active;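 active = inhibition above a set limit, placed 3 SD over the median of all compounds, cut at about 26% in these data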
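Test system: DeaD-strain S. cerevisiae / Buffer or medium: restrictive glucose medium / Also added: nicotinamide 1.5 mM / Doses: one concentration, 10 µM, DMSO 0.25% / Schedule: 48 h at 30 °C / Signal: OD615 measurement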
RAM efflux-def: RAM network inhibition, efflux-deficient strain; shares compounds with RAM network inh; S. cerevisiae efflux-deficient reporter strain, 5-FOA growth OD615, 2 days; max inhibition, %; 1,200 tested, under 10 active; AID 1305; call rule not given here
Of the large screens only hits and unclear results are named; the others gave an inactive call (follow-up assays come after a bar, where shown). This is a sample that favours compounds with a hit; in the whole collection about 4% have one here.

Cc1ccc(-c2nnc(Nc3ccccc3)o2)cc1	none (no result: Insulin prom inh)
O=C(C1CCN(C2CCN(CC3CC=CCC3)CC2)CC1)N1CCOCC1 (stereo not drawn)	none (no result: Insulin prom inh, Yeast growth inh, Measles CPE, Yeast life ext)
CCOC(=O)c1cc(C)sc1NC(=O)C(c1ccccc1)c1ccccc1	RAM network inh 16 | RAM efflux-def inactive
COc1ccc(/C=N/Nc2nccnc2Cl)cc1	Insulin prom inh 83
COc1ccc(/C=c2\s/c(=C/C(=O)c3ccc(C)cc3)[nH]c2=O)cc1OC	none
Cc1ccc(-n2ncc3c(=O)[nH]c(SCC(=O)N4CCCc5ccccc54)nc32)cc1	RAM network inh 12 | RAM efflux-def inactive
Cc1ccc(C)c(NC(=O)C2CCCN2/C=C/C(=O)C(F)(F)F)c1 (stereo not drawn)	none (no result: Insulin prom inh)
O=C(CSc1ccccc1)N(c1ccc(Br)cc1)c1nccs1	RAM network inh 12 | RAM efflux-def inactive
O=C(NC(Cc1c[nH]c2ccccc12)C(=O)O)c1ccco1 (stereo not drawn)	none
COc1ccccc1-c1cc(C(F)(F)F)nc(S(=O)(=O)CCCC(=O)NC(C)C)n1	none (no result: Insulin prom inh)
C/C(N)=C(/C#N)C(=O)CSc1nc2ccccc2c(=O)n1-c1ccc(C)c(Cl)c1	RAM network inh 12 | RAM efflux-def inactive
CN(C)c1ccc(N/C(=N\S(=O)(=O)c2cccs2)c2ccccc2)cc1	none (no result: Insulin prom inh)
CC(NC(=O)C1CC=CCC1C(=O)O)C1CC2CCC1C2 (stereo not drawn)	none
CC(CCc1ccco1)NC(=O)c1cccc2c1C(=O)N(C1CCCCC1)C2 (stereo not drawn)	RAM network inh 12 (no result: Yeast growth inh, Measles CPE, Yeast life ext) | RAM efflux-def inactive
Cc1ccc(S(=O)(=O)c2c(CO)c(-c3ccccc3)nn2C)cc1	RAM network inh 14 (no result: Insulin prom inh, Yeast growth inh, Measles CPE, Yeast life ext) | RAM efflux-def inactive
C/C(=N\OC(=O)c1ccc(OC(C)C)cc1)c1ccc(C)c(C)c1	RAM network inh 12 | RAM efflux-def inactive
Cc1c(Cl)c(=O)n2c(=O)c(Cl)c(C)n12	none (no result: Insulin prom inh, Yeast growth inh, Measles CPE, Yeast life ext)
Cc1cc(NC(=O)Nc2ccccc2F)ccc1Br	none (no result: Insulin prom inh, Yeast growth inh, Measles CPE, Yeast life ext)
O=C(O)c1c(Cl)nc2ccccn12	none (no result: Insulin prom inh, Yeast growth inh, Measles CPE, Yeast life ext)
O=C(Nc1cc(Sc2ccccn2)cc([N+](=O)[O-])c1)c1ccc(Cl)cc1	none
CCCCN(C(=O)c1cccc2c(=O)c(C)c(-c3ccccc3)oc12)c1ccccc1	RAM network inh 16, Yeast life ext 29 | RAM efflux-def inactive
COc1ccc(NC(=S)NNC(=O)c2cccs2)cc1	Measles CPE 16.9
CCCCC(=O)Nc1ccccc1C(=O)OCC(=O)c1ccc2c(c1)OCCO2	RAM network inh 13 (no result: Insulin prom inh) | RAM efflux-def inactive
CC(C)(C)NC(=O)c1ccc(NC(=O)CSc2ccccc2)cc1	RAM network inh 22 (no result: Insulin prom inh, Yeast growth inh, Measles CPE, Yeast life ext) | RAM efflux-def inactive
O=C(COC(=O)c1ccc([N+](=O)[O-])s1)Nc1ccccc1	none
COc1ccc(OC)c(CNn2c(-c3ccccc3F)nc3ccccc3c2=O)c1	MDM2 E3 inh 42.6 (no result: Yeast growth inh, Measles CPE, Yeast life ext)
Cc1ccc(NC(=S)NNC(=O)c2c(Cl)c(C)nn2C)cc1	none
Cc1[nH]n(-c2ncc(-c3ccccc3)s2)c(=O)c1C(c1ccc(Cl)cc1)C(C#N)C#N (stereo not drawn)	RAM network inh 12, Yeast life ext 35 (no result: Insulin prom inh) | RAM efflux-def inactive
COC(=O)c1ccccc1NS(=O)(=O)c1ccc2c3c(cccc13)C(=O)N2	none (no result: MDM2 E3 inh, RAM network inh, Yeast growth inh, Measles CPE, Yeast life ext)
COc1ccc(C2=NN(C(C#N)c3ccc(OC)cc3)C(c3ccccc3)C2)cc1 (stereo not drawn)	RAM network inh 14 | RAM efflux-def inactive
Cc1ccc(NC(=O)Cc2ccc(Cl)c(Cl)c2)cc1S(=O)(=O)N(C)C	RAM network inh 12 | RAM efflux-def inactive
COc1cc(-c2nnc(-c3ccccc3)o2)cc(OC)c1OC	RAM network inh 23 (no result: Yeast life ext) | RAM efflux-def inactive
CC1(C)C=C(c2ccc(O)cc2)CC(C)(C)N1	none
CN(C)c1oc(-c2ccc(OCc3ccccc3)cc2)nc1C#N	RAM network inh 14 | RAM efflux-def inactive
CCOC(=O)c1c(-c2ccccc2)csc1NC(=O)CSc1nnc(C)s1	none
O=C(CN(C(=O)c1ccc2c(c1)OCCO2)c1ccccc1)NCC1CCCO1 (stereo not drawn)	none
Cc1cc(Br)ccc1SCC(=O)OCC(=O)NC(C)c1ccccc1 (stereo not drawn)	none
S=C(NC1CC1)NC1CCCc2ccccc21 (stereo not drawn)	none (no result: Yeast growth inh, Measles CPE, Yeast life ext)
O=C(NCCSc1ccccc1)c1cncc(Br)c1	Insulin prom inh 75.0
[2H]c1c([2H])c([2H])c(-c2nc(N3CCCCCC3)sc2C(=O)c2ccccc2)c([2H])c1[2H]	RAM network inh 13 (no result: Insulin prom inh) | RAM efflux-def inactive
CCN(CC)C(=O)CSc1nc(N)c(C#N)c(-c2cccs2)c1C#N	none (no result: Yeast life ext)
O=C(NCc1ccccn1)c1cccc(NS(=O)(=O)c2cccc(F)c2)c1	none
CCOc1ccc(/C=N/Nc2cc(=O)n(C)c(=O)n2C)cc1	none
CCCSc1nc(NCc2ccco2)c2c3c(sc2n1)COC(C)(C)C3	RAM network inh 13 | RAM efflux-def inactive
Cc1ccc(C(=O)NCCSCc2ccc(Cl)cc2Cl)cc1[N+](=O)[O-]	RAM network inh 14 (no result: MDM2 E3 inh) | RAM efflux-def inactive
CCOC(=O)c1cnc2c(OC)cccc2c1Nc1ccc2c(c1)OCCO2	none
CCOC(=O)C1=C(CC)Nc2ccccc2N/C1=N\S(=O)(=O)c1ccc(C(=O)OCC)cc1	RAM network inh 9.3 (no result: Insulin prom inh, Yeast growth inh, Measles CPE, Yeast life ext)
O=C(Nc1cc(Sc2ccccn2)cc([N+](=O)[O-])c1)c1cccc(Cl)c1	RAM network inh 12 | RAM efflux-def inactive
COC(=O)c1sccc1-c1ccc(/C=N/OCc2c(Cl)cccc2Cl)o1	RAM network inh 18 | RAM efflux-def inactive
COc1ccccc1NC(=S)NCc1ccc2c(c1)OCO2	none (no result: MDM2 E3 inh)
CCCCNC(=S)N(C)/N=C/c1ccc(OCc2ccc(C(=O)OC)cc2)c(OC)c1	RAM network inh 14 (no result: MDM2 E3 inh) | RAM efflux-def inactive
CC1(C)CC(CC(=O)O)(c2ccccc2)CCO1 (stereo not drawn)	none
CCN1CCN(C(=O)C(C)Nc2ccc(OC)cc2OC)CC1 (stereo not drawn)	none (no result: Insulin prom inh, Yeast growth inh, Measles CPE, Yeast life ext)
O/N=C/c1cc(Br)ccc1OCc1cccc(F)c1	RAM network inh 12 | RAM efflux-def inactive
O=C(c1sc(N2CCOCC2)nc1-c1ccccc1)N1CCCCC1	none
CC(=O)c1csc(COc2ccc(Cl)cc2)n1	none (no result: Insulin prom inh, RAM network inh, Yeast growth inh, Measles CPE, Yeast life ext)
COc1cccc(C(=O)CSc2nnc(-c3cc(OC)c(OC)c(OC)c3)o2)c1	RAM network inh 13 (no result: Insulin prom inh) | RAM efflux-def inactive
COc1ccc(/C=N/Nc2nccnc2Cl)c(OC)c1	none (no result: Insulin prom inh, Yeast growth inh, Measles CPE, Yeast life ext)
